Source: PubChem BioAssay
Many of the other results were omitted from the sample, so hits are more common in it than they were.
Lung fibro prol – blocks proliferation of human lung fibroblasts; LL 47 human lung fibroblast viability, ATP luminescence; active compounds read low; viability, % at 10 µM; 1.1% of 85,000 active; AID 719;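 active means viability at or below 50% in the single dose screen; inactive means viability above 50%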;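 further: compound exposure lasted 72 h before the ATP readout; 100% = median luminescence of untreated cell-only wells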
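Material: human LL 47 lung fibroblast cells; quantity: 1,150 cells/well; medium: IMEM plus 15% FBS; doses: 0.1% DMSO in all compound wells; timing: overnight attachment after seeding, then 72 h compound exposure at 37 °C; detection: CellTiter-Glo luminescence; measure: % viability of median cell-only signal; controls: cell-only wells, no compound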
HUVEC prolif 384 – blocks proliferation of human endothelial cells | HUVEC proliferation, CellTiter-Glo luminescence, 72 h; active compounds read low | viability, % at 10 µM (by protocol) | 1.1% of 86,000 active;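 active means viability at or below 30%; inactive means viability above 30%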;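 further: 100% = median luminescence of DMSO-only cell control wells on each plate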
PTEN del growth – growth suppressors of cells with PTEN tumor suppressor deletion. HCT116 PTEN-null viability, CellTiter-Glo, 60 h; active compounds read low. viability, % at 10 µM. 1.2% of 140,000 active. AID 827;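 active means viability at or below a set limit, 4 SD under the median of all tested compounds, cut at about 3.7% in these data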;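 further: PTEN knockout HCT116 line with beta catenin targeted HCT116 as companion control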
HCT116 bCat-KO – beta-catenin-lacking colon tumor cell growth suppression; 1.5% of 140,000 active; AID 818; viability, % at 10 µM; HCT116 beta-catenin knockout viability, CellTiter-Glo, 60 h; active compounds read low;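 active means viability at or under a set limit, the compound median less 4 SD, cut at about 6% in these data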;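 further: 0% = Hyamine 1622 control at 20 µM and 100% = untreated cell control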
Phagocytosis inh – blocks phagocytosis by macrophages; J774A.1 macrophage IgG-bead phagocytosis, imaging; inhibition, % at 5 µM; 0.07% of 110,000 active; AID 1029;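 active means inhibition above the mean of the plate negative controls plus 5 SD, cut at about 13% in these data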;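 further: phagocytic index as fraction of beads internalized from green versus red external bead signal; plate controls were DMSO negative control for no effect and cytochalasin-D positive control for full effect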
H69AR growth 86K – blocks growth of human H69AR lung tumor cells | H69AR lung tumor viability, ATP luminescence, 72 h; active compounds read low | viability, % at 10 µM | 6% of 85,000 active | AID 598;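 active means viability at or below 40%; inactive means viability above 40%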;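 further: multidrug resistant small cell line overexpressing MRP-1 efflux transporter; 100% = mean luminescence of untreated control wells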
An asterisk follows results filed as active; · = no result shown.

SMILES | Lung fibro prol | HUVEC prolif 384 | PTEN del growth | HCT116 bCat-KO | Phagocytosis inh | H69AR growth 86K
CS(=O)(=O)c1ccc2nc(NC(=O)c3cccs3)sc2c1 | 96.6 | 75.0 | 74.1 | 83.7 | 2.9 | 25.2*
COc1ccc(C)cc1NC(=O)CN1C(=O)c2cccc3cccc1c23 | 54.8 | 46.9 | 62.4 | 76.3 | -2.2 | 27.5*
CC(C)CCNC(=O)C(c1cccnc1)N(Cc1ccccc1)C(=O)Cn1nnc2ccccc21 (centres undefined) | 91.6 | 94.6 | · | · | · | 78.4
NC(=O)CN1CCN(c2nc(-c3ccc(F)cc3)cs2)CC1 | 96.4 | 91.6 | 96.9 | 87.6 | · | 91.8
N#Cc1c(NC(=O)CSc2nnc(-c3ccccc3O)n2-c2ccccc2)sc2c1CCCC2 | 99.0 | 86.6 | 56.5 | 59.0 | 0.0 | 48.7
Cc1ccc(-c2nn(-c3ccccc3)c3[nH]c(=O)c(CNCc4ccccc4)cc23)cc1 | 72.4 | 4.8* | 13.4 | 3.5* | · | 92.4
CCN(CC)S(=O)(=O)c1ccc(-c2nnc(SCC(=O)N3CCOCC3)o2)cc1 | 98.3 | 92.0 | 87.1 | 91.9 | -0.4 | 85.0
O=C(NC1CCCCC1)c1cc([N+](=O)[O-])[nH]n1 | · | · | 81.3 | 89.5 | -8.1 | ·
Cc1ccnc(NC(=O)c2ccccc2NC(=O)C(C)(C)C)c1 | · | 62.4 | 32.0 | 39.5 | · | 19.7*
CC(C)C1CC(CCNCc2ccc(N(C)C)cc2)(c2ccccc2)CCO1 (centres undefined) | · | · | 2.6* | 2.3* | -0.5 | ·
Cc1cc(C)c2nc(N3CCC(C(=O)NCCCN4CCCCC4)CC3)sc2c1 | 2.7* | 4.0* | 2.3* | 3.1* | -1.8 | 58.0
COc1ccc(CNC(=O)C2CCC(CNS(=O)(=O)c3cccc4nsnc34)CC2)cc1 (centres undefined) | 54.6 | 102.9 | 102.2 | 96.8 | -0.2 | 87.9
O=C(CC1Nc2ccccc2NC1=O)Nc1cc(Cl)cc(Cl)c1 (centres undefined) | 100.9 | 75.0 | 3.6* | 1.9* | 2.1 | 44.3
Cc1cc(C)c2c(c1)-c1c(ssc1=S)C(C)(C)N2C(=O)CSc1nncn1C | 74.0 | 66.9 | 62.8 | 64.5 | -0.7 | 13.0*
COc1cccc(C2C3=C(N=c4s/c(=C\c5cccc(O)c5)c(=O)n42)c2ccccc2CC3)c1OC (centres undefined) | · | · | 1.7* | 2.4* | -5.1 | ·
CCCOC(=O)CSc1nc(N)c(C#N)c(CC)c1C#N | 106.3 | 98.3 | 103.3 | 104.1 | 1.2 | 101.0
O=C(CN1C(=O)c2ccccc2C1=O)Nc1ccc(-c2nc3ccccc3o2)cc1 | 107.7 | 108.5 | 90.2 | 91.7 | 1.7 | 89.2
Cc1nnc2sc(-c3cccc(NC(=O)c4ccc(-c5cccc(Cl)c5)o4)c3)nn12 | 97.9 | 74.0 | · | · | · | ·
COc1ccc(N=Cc2cc3c(cc2O)OC(N)=C(C#N)C3c2ccccc2)cc1 (centres undefined) | · | · | 36.6 | 36.9 | · | ·
Oc1c(C(Nc2ccccn2)c2cccnc2)cc(Cl)c2cccnc12 (centres undefined) | · | · | 3.9 | 3.6* | 3.0 | ·
O=C(Nc1ccccc1NC(=O)c1ccco1)c1ccco1 | 102.4 | 112.5 | 59.8 | 52.2 | -0.8 | 95.7
CCC(CO)NCc1cc(OC)c(OCC(=O)NCCc2ccccc2)cc1Br (centres undefined) | · | · | 98.8 | 94.7 | 1.0 | ·
COc1ccc(OC)c(C2=Nn3c(nnc3-c3cc(OC)c(OC)c(OC)c3)SC2)c1 | 78.5 | 68.3 | 59.0 | 66.5 | -0.8 | 58.1
COc1ccc2c(c1OC)C(=O)N1N=C(c3ccc(Cl)cc3)CC21 (centres undefined) | · | · | 86.2 | 91.6 | -0.1 | ·
O=C(CSc1nc(-c2ccco2)cc(C(F)(F)F)n1)Nc1ccc(C(=O)N2CCOCC2)cc1 | 108.2 | 101.5 | 86.1 | 91.6 | · | 78.3
SMILES | Lung fibro prol | HUVEC prolif 384 | PTEN del growth | HCT116 bCat-KO | Phagocytosis inh | H69AR growth 86K
CCCCCC(=O)Nc1nc2ccccc2[nH]1 | 83.6 | 86.3 | 45.9 | 51.1 | · | 30.5*
N#C/C(=C\Nc1ccc2c(c1)OCCO2)c1nc2ccccc2[nH]1 | 103.5 | 73.7 | 76.8 | 79.7 | 5.6 | 19.3*
Cc1[nH]c2ccccc2c1CCNC(=O)c1ccc2c(c1[N+](=O)[O-])C(=O)c1ccccc1C2=O | · | · | 11.4 | 2.3* | · | ·
CCSc1nnc(NC(=O)c2cccc(OCc3c(C)noc3C)c2)s1 | 93.7 | 87.6 | 94.5 | 97.5 | 0.9 | 96.0
CC1(C)CC(=O)C2=C(C1)N(c1ccccc1)C(N)=C(C#N)C2c1ccccc1 (centres undefined) | 87.5 | 92.8 | 98.9 | 89.0 | · | 56.7
Cc1ccc(/C=C/C(=O)c2ccccc(=O)c2O)c(C)c1 | · | · | 5.8 | 4.2* | -3.1 | ·
Cc1nc2cccc(C)n2c(=O)c1Cl | 108.2 | 106.2 | 93.6 | 91.1 | -1.9 | 98.9
COc1ccccc1N1CCN(CC(=O)c2c(C)[nH]c3cc(C)ccc23)CC1 | 99.8 | 32.2 | 57.1 | 54.9 | -0.3 | 37.5*
COc1ccc2nc(NC(=S)N(C)C)sc2c1 | 98.6 | 85.4 | 47.8 | 53.5 | 1.2 | 59.7
CC1(C)Cc2c(C#N)c(NCc3ccco3)nc(-c3ccco3)c2CO1 | 76.4 | 49.7 | 75.3 | 71.6 | -0.5 | 20.1*
Cc1ccc(S(=O)(=O)/C=C/c2ccccc2)cc1 | · | · | 100.9 | 99.5 | -13.0 | ·
O=C(O)CC1CCC(=C(Cl)Cl)C1 (centres undefined) | 86.4 | 81.5 | 5.8 | 7.5 | -0.5 | 1.3*
Cc1ccc(S(=O)(=O)Oc2ccccc2/C=N/NC(=O)c2c(Cl)cnn2C)cc1 | 98.3 | 85.7 | 85.3 | 88.1 | · | 33.3*
O=C1CC(Sc2nnc(-c3ccccc3O)o2)C(=O)N1c1ccccc1 (centres undefined) | 2.4* | 95.9 | 89.1 | 97.6 | -0.6 | 1.7*
COc1ccc(N2C(=O)CC(Sc3nnc(-c4ccccc4)o3)C2=O)cc1 (centres undefined) | 2.2* | 94.5 | 88.8 | 98.2 | -0.8 | 1.4*
COc1ccc(-c2ccccc2)cc1NCc1ccc(OC)c(OC)c1 | · | · | 92.3 | 87.0 | -12.2 | ·
CC1CN(S(=O)(=O)c2cccc(C(=O)OC/C(O)=C(\C#N)c3nc4ccccc4[nH]3)c2)CC(C)O1 (centres undefined) | · | · | 46.8 | 28.8 | -6.5 | ·
CCCCNC(=O)OCCNC(=O)NC | 101.0 | 109.3 | 103.2 | 102.2 | -2.0 | 83.5
COc1ccc(C2(CNC(=O)CCC(=O)O)CCCC2)cc1OC | 98.1 | 93.8 | 89.5 | 94.9 | -0.3 | 85.5
CC1=C/C(=N\OS(=O)(=O)c2ccccc2)C(C(C)C)=CC1=O | · | · | 1.5* | 1.5* | -2.9 | ·
CCSc1nc(-c2ccc(OC)cc2)cc(-c2ccccc2)c1C#N | 81.0 | 92.9 | 88.0 | 86.5 | -1.0 | 87.9
O=C(/C=C/c1ccccc1)c1ccc(NC2=NCCCS2)cc1 | · | · | 10.0 | 9.1 | -1.4 | ·
Cn1c(O)c(C2=c3ccccc3=NC2=O)sc1=Nc1ccc(Cl)cc1 | 75.7 | 67.9 | 49.7 | 45.7 | · | 39.8*
COc1cc(CNC2CCCC2)cc(Cl)c1OCc1ccccc1F | · | · | 1.1* | 1.1* | 3.7 | ·
COC(=O)C1=C(C)N(c2cc(Cl)cc(Cl)c2)C(=O)C1 | 70.4 | 80.9 | 65.3 | 65.8 | 0.1 | 3.6*
SMILES | Lung fibro prol | HUVEC prolif 384 | PTEN del growth | HCT116 bCat-KO | Phagocytosis inh | H69AR growth 86K
Cc1cccc2cc(CN(Cc3ccc(F)cc3)C(=O)N(C)C)c3nnnn3c12 | 96.9 | 83.5 | 58.6 | 58.6 | -0.5 | 67.7
O=C(Nc1nccs1)c1nc(-c2ccccc2)n(-c2ccccc2)n1 | 98.3 | 96.3 | 89.3 | 86.2 | -0.3 | 76.3
CN(CCOc1ccc(-c2ccn(S(=O)(=O)c3cccc4ccccc34)n2)cc1)c1ccccn1 | · | · | 82.2 | 85.4 | -0.4 | ·
CCOc1cc(-c2noc(-c3ccncc3)n2)cc(Br)c1OC | 109.2 | 64.8 | 84.6 | 89.0 | -0.6 | 20.3*
O=C(Cc1ccc(Cl)cc1)Oc1cccc2cccnc12 | · | · | 3.0* | 4.2* | -2.4 | ·
O=C(Nc1ccc(S(=O)(=O)Nc2nccs2)cc1)/C(=C/c1ccccc1Cl)NC(=O)c1ccccc1 | · | · | 96.5 | 93.4 | -7.9 | ·
COC(=O)c1c(NC(=O)CC2Nc3ccccc3NC2=O)sc(C)c1C (centres undefined) | · | · | 1.9* | 1.6* | · | ·
